In the library only some 2.4% were active in any assay of this set; here they are far more common.
AP complement: alternative pathway complement inhibition, orthogonal assay; inhibition, % at 5 µM; AID 1235; 0.08% of 62,000 active; Human serum alternative complement pathway, LPS-coated ELISA, C3 deposition; tested in compound mixtures;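 active = inhibition above 30% in each of the two pooled mixtures holding the compound, so the lower value exceeds 30%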;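 note: 0% = serum in Mg-EGTA without compound and 100% = EDTA serum blank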
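Test system: human serum alternative complement pathway, C3 deposition on LPS-coated wells; also added: Plate-bound LPS; doses: 5 µM per compound in ten-compound mixtures; schedule: 1 h at 37 °C; detection: Anti-C3 ELISA, OD 450 nm; evaluation: percent inhibition of C3 deposition onto LPS; repeats: two pool placements per compound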
MMP13 inh: MMP13 (human) collagenase inhibition; P45452; MMP-13 fTHP FRET cleavage, Mca fluorescence; inhibition, % at 4 µM; 0.07% of 65,000 active;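 active = inhibition above the mean of compound-free control plate wells plus 3 SD, cut at about 14% in these data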;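 note: 0% = DMSO wells and 100% = wells with reference MMP-13 inhibitor after basal subtraction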
Ec RNAP inh: inhibitors of Escherichia coli RNA polymerase; P0A8V2; E. coli RNA polymerase, fluorescence transcription assay; inhibition, %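 (tested at 10 µM)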; 0.2% of 62,000 active; in the data active = inhibition above about 20%;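 note: 0% = enzyme without compound and 100% = no enzyme blank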
HePTP inhibitor: inhibitors of human HePTP phosphatase. recombinant HePTP phosphatase activity, OD absorbance. inhibition, % at 20 µM. 0.64% of 110,000 active. AID 521; in the data active = inhibition above about 50%;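 note: plate controls were vehicle for no effect and reference inhibitor for full effect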
SF1 activator: activators of human nuclear receptor SF-1; Q13285; CHO-K1 Gal4-SF-1 LBD luciferase reporter; % increase over DMSO SF-1-specific signal; activation, % at 10 µM; 1.9% of 65,000 active; AID 522;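 active = activation above the mean activation of all tested compounds plus 3 SD, cut at about 50% in these data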
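Test system: CHO-K1 cells co-transfected with Gal4 DBD–human SF-1 LBD, 5xGal4 luciferase reporter. Quantity: 4,000 cells per well. Compound: 10 µM only. Incubation: compound added 1 h post-seeding, 20 h exposure at 37 °C, 5% CO2. Detection: SteadyLite luciferase luminescence. Replication: one test per compound.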
RORA act: activates the human nuclear receptor RORA; P35398; activation, % at 10 µM; CHO-K1 Gal4-RORA LBD luciferase reporter, luminescence; percent increase over mock-subtracted basal signal; 1.5% of 65,000 active;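 active = activation above the mean of all tested compounds plus 3 SD, cut at about 49% in these data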;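 note: 0% = DMSO-treated RORA cells and 100% = added signal equal to DMSO minus mock-transfected cells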
Target sequence (P35398 whole entry, looked up, the tested form may be a part): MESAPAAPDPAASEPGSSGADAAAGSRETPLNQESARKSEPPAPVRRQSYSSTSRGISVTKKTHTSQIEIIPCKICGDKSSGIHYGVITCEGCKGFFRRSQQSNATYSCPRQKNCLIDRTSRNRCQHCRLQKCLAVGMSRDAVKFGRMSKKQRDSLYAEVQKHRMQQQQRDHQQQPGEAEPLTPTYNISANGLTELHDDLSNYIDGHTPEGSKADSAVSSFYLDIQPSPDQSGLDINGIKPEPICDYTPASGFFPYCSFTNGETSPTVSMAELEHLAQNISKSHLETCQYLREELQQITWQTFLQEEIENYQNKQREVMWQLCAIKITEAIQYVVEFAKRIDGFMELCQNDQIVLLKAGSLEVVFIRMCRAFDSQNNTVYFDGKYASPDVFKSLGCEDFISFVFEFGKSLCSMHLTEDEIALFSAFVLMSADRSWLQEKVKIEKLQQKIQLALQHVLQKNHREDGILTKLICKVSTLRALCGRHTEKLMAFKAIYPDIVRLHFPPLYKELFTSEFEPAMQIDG
The depositor's hits bear a star; ! = not confirmed by another sample.

`C=CCN1C(=O)/C(=C\c2ccc(OC(=O)c3cccc(Br)c3)c(OC)c2)SC1=S` gave HePTP inhibitor 6.
Screening c1ccc(-c2nc(-c3ccncc3)no2)cc1 returned AP complement 17, MMP13 inh 6, Ec RNAP inh 5, HePTP inhibitor 8, SF1 activator 21 and RORA act 32.
Screening O=C(O)CN1C(=O)/C(=C2\SC(=S)NC2=O)c2ccccc21 returned HePTP inhibitor -9.
`Cc1onc(-c2ccccc2)c1C(=O)NCC(C)C` gave HePTP inhibitor 103*.
Cc1ccc(OCC(=O)Nc2ccc(-c3nc4ncccc4o3)cc2)c(C)c1 was read as AP complement 8, MMP13 inh -67, Ec RNAP inh 9, HePTP inhibitor 104*!, SF1 activator 5 and RORA act 5.
NS(=O)(=O)c1cccc(NC(=O)c2cc3ccccc3o2)c1 was read as HePTP inhibitor -8.
For CC1=C(C(=O)Nc2ccccc2C)C(c2ccccc2O)NC(=O)N1 (configuration not stated) the results were HePTP inhibitor 2.
For c1coc(-c2nc(-c3ccncc3)no2)c1 the results were AP complement 5, MMP13 inh 0, Ec RNAP inh 1, HePTP inhibitor 6, SF1 activator 50* and RORA act 48.
`NC(=O)c1ccc(NC(=O)c2cc3ccccc3o2)cc1` gave HePTP inhibitor 4.
Screening Nc1nnnn1/N=C/c1ccc(C=O)cc1 returned HePTP inhibitor -5.
Screening C=CCN1C(=O)/C(=C\c2cn(C)c3ccccc23)SC1=S returned HePTP inhibitor -4.
c1ccc(Cc2nnc3sc(-c4ccc5c(c4)OCO5)nn23)cc1 was read as AP complement 5, MMP13 inh -18, Ec RNAP inh 4, HePTP inhibitor 1, SF1 activator 20 and RORA act -2.
`O=C(NCc1cccs1)c1cc2c(s1)-c1ccccc1OC2` gave AP complement 17, MMP13 inh inactive, Ec RNAP inh -21, HePTP inhibitor 10, SF1 activator 36 and RORA act 53*.
For O=C(/C=C/c1ccco1)/C=C/c1ccc(-c2ccc(Cl)c(Cl)c2)o1 the results were HePTP inhibitor 102*.
O=C(CC1Nc2ccccc2NC1=O)Nc1cccc(C(=O)O)c1 (configuration not stated) was read as HePTP inhibitor 52*.
`COc1ccccc1/C=C(\NC(=O)c1ccccc1)C(=O)NCCc1c[nH]c2ccccc12` gave HePTP inhibitor 9.
For COc1ccc(Cc2c(O)nc(SC)[nH]c2=O)cc1 the results were HePTP inhibitor -3.
For CCOC(=O)C(=CNc1ccc(OC)c(OC)c1)C(=O)OCC the results were HePTP inhibitor -17.
For O=C(Nc1cccc(-c2nnc(-c3ccccc3)o2)c1)C1CCCCC1 the results were AP complement 9, MMP13 inh 2, Ec RNAP inh -7, HePTP inhibitor 11, SF1 activator 53* and RORA act 49*.
`COc1ccc(S(=O)(=O)NCc2ccc(C(=O)O)cc2)cc1` gave AP complement 13, MMP13 inh 0, Ec RNAP inh 4, HePTP inhibitor 5, SF1 activator 3 and RORA act 0.
For CCC(=O)Nc1ccc(C(=O)n2ccc(C)n2)cc1 the results were AP complement 35*, MMP13 inh -4, Ec RNAP inh 7, HePTP inhibitor 3, SF1 activator 12 and RORA act -11.
CCCOc1cccc(C(=O)Nc2nc(-c3ccc(F)cc3F)cs2)c1 was read as HePTP inhibitor 95*.
